The sample as a whole holds a higher share of hits than the screen did.
T cruzi inh = inhibitors of intracellular T. cruzi growth, primary screen, luminescence, NIH3T3 host cells; actives 1.4% (n = 300,000); inhibition, % (no concentration beside the values); T. cruzi beta-gal in NIH3T3, 90 h;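 active = mean inhibition across valid replicates above about 55%, limit read from the data; inconclusive = mean below that limit but half or more replicates reach it; inactive = mean below it, under half of replicates reach it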;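 note: signal also drops with host cell toxicity which is not excluded here; 0% = plate median of DMSO wells and 100% = zero luminescence signal; higher percent means less beta-gal luminescence so fewer parasites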
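Incubation – ≥90 h infection period, 3 h prior cell attachment · System – NIH/3T3 fibroblasts plus reporter T. cruzi · Doses – compound pinned at 50 nL/well, DMSO · Read-out basis – percent inhibition of parasite-derived β-gal signal · Signal – luminescent β-galactosidase signal after 60 min lysis · Also added – 5000 T. cruzi trypomastigotes/well · Medium – Low-serum DMEM with 2% FBS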
MPTP inh = mitochondrial permeability transition pore inhibitors, primary screen, biochemical, isolated mouse mitochondria, absorbance; Ca2+ swelling absorbance, 30 min; inhibition, % at 10 µM; actives 1.4% (n = 360,000);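 active = inhibition of 50% or more, scaled per plate between neutral and stimulator controls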;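 note: 0% = DMSO wells given calcium and 100% = 1 mM EGTA wells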
L major viab = Leishmania major promastigote growth inhibition, primary screen; Leishmania major promastigotes, resazurin fluorescence viability; actives 9% (n = 200,000); inhibition, % at 10 µM; in the data active = inhibition above about 50%;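 note: promastigotes grown with compound for 44 hours at 28 °C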
DTT redox prof = compounds producing H2O2 with reducing agent – biochemical, NIH compound library profiling, artefact control for MLSCN library redox annotation, primary screen; actives 0.03% (n = 200,000); AID 878, 2007; activation, % at 10 µM; DTT-dependent redox cycling H2O2, phenol red/HRP absorbance; 100% = 100 µM peroxide control, 0% = buffer;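 active = activation of at least 50% relative to the plate's high and low controls in the primary single-dose screen; inactive = activation below 50%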;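 note: compound incubated with DTT at 0.8 mM final as the reducing agent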
Lipid droplet = inhibitors of hepatocyte lipid droplet formation, primary screen, imaging, high-throughput imaging, BODIPY stain; AML12 mouse hepatocytes, oleate lipid droplets; inhibition, % at 6.5 µM; actives 0.4% (n = 240,000); AID 1656, 2009;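 active = lipid droplet intensity inhibited by at least 50%, with more than 500 cells counted; inconclusive = wells with under 300 cells, treated as cytotoxic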
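Material – mouse AML12 hepatocyte cell line, fixed after treatment · Compound dosing – one dose, 6.5 µM compound · Times – compound with oleate, overnight · Measured by – Image-based BODIPY and DAPI two-channel analysis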
Active calls of the source: *; ? = inconclusive; . = no result given.

SMILES | T cruzi inh | MPTP inh | L major viab | DTT redox prof | Lipid droplet
CC(=O)N(c1ccc(C)cc1)c1nc(C)cc(C)c1C#N | -9.1 | 1.5 | . | . | 4.3
CC1C(=O)C(C)C(c2cc(Cl)ccc2O)NC1c1cc(Cl)ccc1O (stereo unspecified) | 31.7 | 3.0 | . | . | .
COc1ccccc1/C=C1\SC(=S)N(CCC(=O)Nc2cccc(O)c2)C1=O | -6.6 | 1.9 | . | . | -2.9
CC12CC3(C)CC(C)(C1)CC(C(=O)NC(=S)N1CCCC1)(C2)C3 | 6.8 | -1.1 | -0.3 | -0.5 | 12.9
O=C(c1ccc2oc(CCc3ccccc3)nc2c1)N1CC[C@H](O)C1 | -2.9 | 0.1 | . | . | 5.4
CS(=O)(=O)c1ccc(Sc2nc3ccccc3s2)c([N+](=O)[O-])c1 | 3.8 | 1.5 | 80.0* | 0.2 | 8.5
O=C(Nc1cccc(S(=O)(=O)N2CCOCC2)c1)c1ccc2c(=O)n3c(nc2c1)CCCCC3 | 19.4 | -0.6 | 11.5 | -0.3 | -4.8
CCCCCC(=O)N1CCCCC1 | -3.3 | -0.7 | . | . | 0.2
O=C(Nc1ccc(F)cc1)OCCN1CCN(Cc2ccccc2)CCC1=O | -11.7 | 16.6 | 24.0 | 0.2 | -4.4
COC(=O)c1ccc(SCC(=O)NC2CCCC2)c([N+](=O)[O-])c1 | -3.1 | 3.5 | 60.1* | -0.7 | -15.5
Fc1ccc(C2CCCN2Cc2nc(CC3CC3)no2)cc1 (stereo unspecified) | 13.6 | -0.7 | 56.6* | 0.0 | 1.4
COc1cc(NC(=O)[C@@H](NC(=O)N2CCn3c2nc2ccccc23)C(C)C)cc(OC)c1 | 17.9 | 0.7 | . | . | -3.7
CN1CCN(c2ccccc2NC(=O)c2ccc(N3CCCC3)c([N+](=O)[O-])c2)CC1 | 44.6 | 18.5 | 65.3* | -0.1 | 11.1
O=C1C=C(c2cccc3c2sc2ccccc23)C[C@@H](c2ccc(Cl)cc2)C1 | . | -1.4 | . | . | .
O=C(c1cnn2c(C(F)(F)F)cc(-c3ccc4c(c3)OCO4)nc12)N1CCCC1 | 0.6 | 1.7 | 76.6* | 0.1 | .
O=C(Nc1cccc(S(=O)(=O)c2cccc(NC(=O)c3ccco3)c2)c1)c1ccco1 | 55.0* | 24.5 | . | . | -3.2
CCn1c(O)c(N=NC(=O)Cn2ccc(C(F)(F)F)n2)c2ccccc21 | 4.4 | 0.0 | 67.0* | -0.8 | -16.3
CCCc1ccc(-c2cc(C(=O)Nc3ccc([N+](=O)[O-])cn3)c3ccccc3n2)cc1 | 51.9 | 1.1 | 75.7* | 0.0 | -23.0
O=C(Nc1ccc(Oc2ncnc3cc(Cl)ccc23)nc1)c1ccc(F)cc1 | . | . | . | . | 19.4
Cc1cc(=O)c2ccc3ccccc3c2[nH]1 | 1.3 | 0.1 | 54.1* | 0.1 | 3.6
O=C(NCCC1=CCCCC1)C(=O)NCC(c1ccco1)N1CCN(c2ccccc2F)CC1 (stereo unspecified) | -21.5 | 2.5 | 74.2* | 0.2 | -2.5
COCc1cc(=O)[nH]c(Nc2nc3ccccc3o2)n1 | 30.9 | -0.2 | 98.8* | 2.7 | .
O=C(NCc1ccncc1)C(=O)NCC(c1ccccc1)c1ccccc1 | 1.6 | . | 57.5* | -0.3 | -2.3
N#Cc1ccc(OCCN2CCc3ccccc3C2)cc1 | 2.3 | 3.0 | . | . | .
CC1(C)Cc2cccc(OCC(O)CN3CCN(c4ccccn4)CC3)c2O1 (stereo unspecified) | 12.9 | -0.2 | 85.2* | 2.1 | 1.3
SMILES | T cruzi inh | MPTP inh | L major viab | DTT redox prof | Lipid droplet
COc1ccccc1NC(=O)N1CCC(NC(=O)C(Cc2ccccc2F)NC(C)=O)CC1 (stereo unspecified) | 5.0 | 1.0 | . | . | -17.0
Cc1ccc2cc(C#N)c(NCCNC(=S)NCCCN(C)C)nc2c1C | 25.6 | -1.4 | 100.5* | -1.0 | -34.7
Cc1[nH]n(-c2ccccc2)c(=O)c1N=Nc1c(Cl)cccc1Cl | -3.8 | 1.5 | . | . | 0.6
CCc1nccn1S(=O)(=O)c1ccc(Br)cc1Br | 1.3 | 1.5 | 89.4* | 0.1 | .
Cc1cc2ccccn2c1C(=O)c1ccc([N+](=O)[O-])o1 | 73.6* | 0.8 | 99.4* | -0.4 | -3.3
OCCC1CN(Cc2nc(-c3ccccc3)cs2)CCN1Cc1ccc(F)cc1 (stereo unspecified) | 32.5 | 8.2 | 78.9* | -0.9 | -34.6
N=c1oc2ccccc2cc1C(=O)Nc1ccccc1 | 2.0 | 1.5 | . | . | 0.5
COc1ccc2[nH]c(=O)c(CN(C(=O)NC3CCCCC3)C3CCCCC3)cc2c1 | -7.1 | 3.4 | 99.7* | -1.1 | -6.1
C/C(=N\N(Cc1ccccc1)c1ccccc1)c1cccnc1 | 62.3* | 4.1 | 16.8 | -0.2 | 22.5
CN(C)C(=O)CSc1nc2ccc(N3C(=O)c4ccccc4C3=O)cc2s1 | -11.0 | 1.4 | . | . | 1.4
O=C(Cc1ccccc1)N/N=C/c1ccc([N+](=O)[O-])s1 | 45.6 | -27.0 | 100.6* | -3.2 | .
c1ccc([C@H]2CN3C(=N2)Sc2ccccc23)cc1 | . | 0.7 | . | . | .
Cc1cccc(OCCSCc2nc3ccccc3[nH]2)c1 | 0.1 | 1.8 | 6.2 | -3.5 | .
Cc1cnc(CNC(=O)C2(C)CCCN2CC(C)C)cn1 (stereo unspecified) | . | 1.5 | . | . | .
COc1cc(C(C)=O)ccc1Oc1ncnc2c1cnn2-c1cccc(Cl)c1 | 0.6 | 4.3 | 52.0* | 0.1 | 13.9
Cc1ccc(-c2cc(C(=O)NCc3ccccn3)c3ccccc3n2)cc1C | 7.4 | -2.5 | 87.8* | 2.2 | -21.6
CCOc1ccc(OCCOCCN2CCOCC2)cc1 | 4.6 | -1.1 | 93.6* | 0.0 | .
Cc1cc(C)nc(N/N=C/c2cccc(Cl)c2)n1 | -1.2 | -1.2 | 0.1 | -1.7 | -7.0
CCCN(CCC)CCCNC(=O)c1cc2cc3ccc(OC)cc3nc2o1 | 45.3 | 1.1 | 96.3* | -0.2 | .
CCN(CC)CCN(C)Cc1ccc(Br)cc1 | 26.7 | -2.4 | 89.3* | 0.1 | 14.1
COc1ccc(C(NC(=O)CN2CCCCCC2)c2ccc(OC)cc2)cc1 | 0.4 | 1.3 | . | . | -7.9
COc1ccc(CN2CCC(CO)(Cc3cccc(C(F)(F)F)c3)CC2)cc1Cn1cccn1 | 41.6 | 7.5 | 81.1* | -0.6 | -4.4
Cc1cc(C)c(S(=O)(=O)c2ccccc2Cl)c(Cl)n1 | 54.9* | -1.2 | 20.6 | -0.8 | 3.8
CCOc1ccc(/C=N/Nc2ccccn2)cc1 | -2.6 | 4.3 | 15.7 | -2.0 | 14.9
Cn1cccc1C(=O)Nc1nc(-c2ccccn2)cs1 | 65.5* | 1.3 | 100.1* | 2.9 | .
COCCN(C(=O)CSc1nc2ccccc2s1)c1c(N)n(Cc2ccccc2)c(=O)[nH]c1=O | . | 5.9 | . | . | .
Cc1cc(C(=O)N/N=C2\CC(=O)c3ccccc32)c(C)n1-c1ccccc1 | 11.5 | -3.2 | 97.7* | -0.8 | 3.5
CCOc1ccc(N(CC(=O)N2CCC(Cc3ccccc3)CC2)S(C)(=O)=O)cc1 | 6.2 | -1.0 | -3.5 | -0.1 | -0.4
CC(=O)Nc1cccc(OCCCNS(=O)(=O)c2ccc(F)cc2)c1 | . | 6.4 | . | . | -1.5
O=C(/C=C/c1ccccc1)NC(=S)Nc1ccccc1C(=O)NC1CCCCC1 | 8.7 | 4.6 | 99.5* | -3.8 | .

Screening data deposited in PubChem BioAssay by several laboratories.
